Data published in ChEMBL document CHEMBL2176903, “P2-substituted N-acylprolylpyrrolidine inhibitors of prolyl oligopeptidase: biochemical evaluation, binding mode determination, and assessment in a cellular model of synucleinopathy” (J Med Chem, 2012).
pIC50: −log10 of the molar value. Calls of active or inactive are those of the source. The rule behind the calls is not given here.

Tests used:
Prolyl endopeptidase = Prolyl endopeptidase (Sus scrofa, UniProt P23687); assay: Inhibition of pig PREP expressed in Escherichia coli using Z-Gly-Pro-p-nitroanilide substrate
Prolyl endopeptidase FAP = molecular target: T1, Prolyl endopeptidase FAP (Mus musculus, UniProt P97321); assay: Inhibition of mouse recombinant FAP expressed in HEK293 cells assessed as pNA release from Ala-Pro-p-nitroanilide pre-incubated with enzyme for 15 mins prior to substrate addition by […]; assay type: cell-based
T1 sequence (P97321 whole entry): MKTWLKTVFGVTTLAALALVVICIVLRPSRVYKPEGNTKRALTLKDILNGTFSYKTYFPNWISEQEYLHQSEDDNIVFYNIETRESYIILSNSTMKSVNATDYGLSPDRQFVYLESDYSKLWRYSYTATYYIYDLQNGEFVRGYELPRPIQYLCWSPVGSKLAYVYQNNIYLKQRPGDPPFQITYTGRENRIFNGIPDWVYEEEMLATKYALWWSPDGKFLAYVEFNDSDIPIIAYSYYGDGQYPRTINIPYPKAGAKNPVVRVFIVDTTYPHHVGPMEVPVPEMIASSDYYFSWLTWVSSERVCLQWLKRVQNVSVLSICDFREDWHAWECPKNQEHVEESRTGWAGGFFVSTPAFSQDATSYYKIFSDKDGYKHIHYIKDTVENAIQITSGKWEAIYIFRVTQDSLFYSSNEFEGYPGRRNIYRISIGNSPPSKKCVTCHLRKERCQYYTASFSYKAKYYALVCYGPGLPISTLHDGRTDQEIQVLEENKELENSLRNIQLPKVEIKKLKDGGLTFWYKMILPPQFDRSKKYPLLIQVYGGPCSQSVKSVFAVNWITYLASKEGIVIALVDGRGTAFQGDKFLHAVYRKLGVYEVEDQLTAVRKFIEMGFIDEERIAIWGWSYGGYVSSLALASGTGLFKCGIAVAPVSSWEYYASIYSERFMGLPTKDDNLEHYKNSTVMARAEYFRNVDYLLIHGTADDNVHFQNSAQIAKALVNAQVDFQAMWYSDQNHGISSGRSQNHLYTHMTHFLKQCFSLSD

Dipeptidyl peptidase 2 = Dipeptidyl peptidase 2 (Homo sapiens, UniProt Q9UHL4); assay: Inhibition of human seminal plasma DPP2 assessed as pNA release from Lys-Ala-p-nitroanilide substrate pre-incubated with enzyme for 15 min prior to substrate addition by […]
[1] = molecular target: T2, Prolyl endopeptidase (Homo sapiens) (UniProt P48147); assay: Inhibition of PREP in human SH-SY5Y cellular model of synucleinopathy over-expressing alpha-synuclein assessed as reduction in alpha-synuclein aggregation 0.1 to 9 uM incubated for 3 days under oxidative stress condition by high content multiparametric method
T2 sequence (whole entry): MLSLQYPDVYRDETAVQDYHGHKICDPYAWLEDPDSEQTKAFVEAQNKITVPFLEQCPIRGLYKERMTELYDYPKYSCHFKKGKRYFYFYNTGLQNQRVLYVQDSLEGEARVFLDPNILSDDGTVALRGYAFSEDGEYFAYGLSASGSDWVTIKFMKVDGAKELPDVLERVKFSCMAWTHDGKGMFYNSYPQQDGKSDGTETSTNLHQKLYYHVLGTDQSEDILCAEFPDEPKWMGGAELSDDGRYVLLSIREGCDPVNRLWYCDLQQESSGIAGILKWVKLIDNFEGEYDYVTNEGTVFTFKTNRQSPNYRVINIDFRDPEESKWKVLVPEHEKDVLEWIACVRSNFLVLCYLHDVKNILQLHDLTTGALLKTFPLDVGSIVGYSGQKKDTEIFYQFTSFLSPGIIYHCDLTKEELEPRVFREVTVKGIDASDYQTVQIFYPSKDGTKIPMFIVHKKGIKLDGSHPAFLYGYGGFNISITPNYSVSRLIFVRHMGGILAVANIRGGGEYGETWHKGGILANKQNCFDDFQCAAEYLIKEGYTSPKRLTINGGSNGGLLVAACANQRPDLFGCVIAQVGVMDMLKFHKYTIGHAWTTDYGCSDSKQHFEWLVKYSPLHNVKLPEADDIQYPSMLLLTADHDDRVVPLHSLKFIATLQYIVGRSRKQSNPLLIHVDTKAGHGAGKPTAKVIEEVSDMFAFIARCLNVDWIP
Outline: (§1)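 SH-SY5Y neuroblastoma cells overexpressing α-SYN were incubated with inhibitor for 3 days under oxidative stress from H₂O₂ plus FeCl₂. Aggregates were detected by thioflavin S staining. Late apoptosis was scored as nuclear condensation and fragmentation. Quantification used automated high-content imaging. Values are % of cells relative to the 1% DMSO control. Significance was tested by ANOVA with Dunnett's post-test (5% level).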

Dipeptidyl peptidase 4 = Dipeptidyl peptidase 4 (Homo sapiens, UniProt P27487); assay: Inhibition of human seminal plasma DPP4 assessed as pNA release from Gly-Pro-p-nitroanilide substrate pre-incubated with enzyme for 15 min prior to substrate addition by […]
[2] = Inhibition of bovine testes DPP9 assessed as pNA release from Ala-Pro- p-nitroanilide substrate pre-incubated with enzyme for 15 min prior to substrate addition by […]; set-up: species or system Bos taurus
[3] = molecular target: T2, Prolyl endopeptidase (Homo sapiens); assay: Inhibition of PREP in human SH-SY5Y cellular model of synucleinopathy over-expressing alpha-synuclein assessed as reduction in late apoptotic level 0.1 to 9 uM incubated for 3 days under oxidative stress condition by high content multiparametric method; outline: as §1

Chain of Prolyl endopeptidase (P23687 whole entry): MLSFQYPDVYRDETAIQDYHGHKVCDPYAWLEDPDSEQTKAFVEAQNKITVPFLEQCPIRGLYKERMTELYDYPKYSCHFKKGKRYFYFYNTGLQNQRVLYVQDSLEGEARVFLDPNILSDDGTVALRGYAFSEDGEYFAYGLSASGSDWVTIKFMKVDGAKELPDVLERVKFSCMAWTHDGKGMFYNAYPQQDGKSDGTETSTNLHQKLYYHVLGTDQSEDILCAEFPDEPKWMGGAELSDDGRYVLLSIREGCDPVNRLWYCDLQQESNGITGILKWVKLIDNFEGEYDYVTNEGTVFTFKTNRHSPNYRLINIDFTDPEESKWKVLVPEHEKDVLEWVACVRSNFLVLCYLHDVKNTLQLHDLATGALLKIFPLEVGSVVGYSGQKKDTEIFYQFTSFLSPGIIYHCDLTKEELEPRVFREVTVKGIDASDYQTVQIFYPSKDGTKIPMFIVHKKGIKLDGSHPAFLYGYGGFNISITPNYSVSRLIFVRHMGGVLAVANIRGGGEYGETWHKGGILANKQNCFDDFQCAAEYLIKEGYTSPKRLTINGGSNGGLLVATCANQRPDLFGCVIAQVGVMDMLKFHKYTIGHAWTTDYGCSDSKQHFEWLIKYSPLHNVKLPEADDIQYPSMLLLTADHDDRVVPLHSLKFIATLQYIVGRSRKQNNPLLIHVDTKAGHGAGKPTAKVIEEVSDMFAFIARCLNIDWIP
Chain of Dipeptidyl peptidase 4 (P27487 whole entry): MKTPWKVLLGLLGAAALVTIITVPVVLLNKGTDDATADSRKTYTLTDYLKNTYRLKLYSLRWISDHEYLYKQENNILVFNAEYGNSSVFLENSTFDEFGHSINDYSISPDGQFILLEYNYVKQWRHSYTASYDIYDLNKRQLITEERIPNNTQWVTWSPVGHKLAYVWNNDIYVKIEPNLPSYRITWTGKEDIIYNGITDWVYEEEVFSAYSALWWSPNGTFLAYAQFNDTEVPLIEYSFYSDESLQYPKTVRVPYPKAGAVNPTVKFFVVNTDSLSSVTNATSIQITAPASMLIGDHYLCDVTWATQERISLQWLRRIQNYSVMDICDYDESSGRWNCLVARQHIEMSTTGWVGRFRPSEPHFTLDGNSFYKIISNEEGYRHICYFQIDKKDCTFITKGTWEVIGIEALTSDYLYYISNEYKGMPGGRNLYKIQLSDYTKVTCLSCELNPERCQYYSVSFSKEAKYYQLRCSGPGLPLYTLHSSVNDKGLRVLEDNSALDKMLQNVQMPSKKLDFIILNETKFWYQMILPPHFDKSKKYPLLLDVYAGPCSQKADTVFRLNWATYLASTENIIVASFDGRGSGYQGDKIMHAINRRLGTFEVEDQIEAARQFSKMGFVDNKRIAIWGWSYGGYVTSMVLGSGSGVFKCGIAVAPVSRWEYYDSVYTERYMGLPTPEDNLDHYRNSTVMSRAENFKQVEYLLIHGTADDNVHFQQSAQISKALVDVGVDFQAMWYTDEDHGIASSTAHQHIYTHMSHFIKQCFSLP

| Structure (SMILES) | pIC50 (Prolyl endopeptidase) | pIC50 (Prolyl endopeptidase FAP) | pIC50 (Dipeptidyl peptidase 2) | inhibition [1] | pIC50 (Dipeptidyl peptidase 4) | pIC50 [2] | inhibition [3] |
| --- | --- | --- | --- | --- | --- | --- | --- |
| CC(C)(C)OC(=O)NCc1cn([C@H]2C[C@@H](C(=O)N3CCC[C@H]3C#N)N(C(=O)CCCc3ccccc3)C2)nn1 | 8.05 | < 4.00 | < 4.00 | Active | < 4.00 | < 4.00 | Active |
| O=C([C@@H]1C[C@H](n2cc(C3CCCCC3)nn2)CN1C(=O)CCCc1ccccc1)N1CCCC1 | 6.83 | < 5.30 | < 4.00 | – | < 4.00 | < 4.00 | – |
| CN(C)Cc1cn([C@H]2C[C@@H](C(=O)N3CCCC3)N(C(=O)CCCc3ccccc3)C2)nn1 | 7.62 | – | < 4.00 | – | < 4.00 | < 5.00 | – |
| NCc1cn([C@H]2C[C@@H](C(=O)N3CCCC3)N(C(=O)CCCc3ccccc3)C2)nn1 | 6.77 | < 4.00 | < 5.00 | – | < 4.00 | < 4.00 | – |
| O=C([C@@H]1C[C@H](n2ccnn2)CN1C(=O)OCc1ccccc1)N1CCCC1 | 5.94 | < 4.00 | < 4.00 | – | < 4.00 | 4.17 | – |
| N#C[C@@H]1CCCN1C(=O)[C@@H]1CCCN1C(=O)CCCc1ccccc1 | – | < 5.00 | < 4.00 | – | < 4.00 | < 4.00 | – |
| N#C[C@@H]1CCCN1C(=O)[C@@H]1C[C@H](N=[N+]=[N-])CN1C(=O)CCCc1ccccc1 | 8.52 | < 4.00 | < 4.00 | Active | < 4.00 | < 4.00 | Active |
| [N-]=[N+]=N[C@H]1C[C@@H](C(=O)N2CCCC2)N(C(=O)OCc2ccccc2)C1 | 6.44 | < 4.00 | < 4.00 | – | < 4.00 | < 4.00 | – |
| CC(C)(C)OC(=O)N1CCN(Cc2cn([C@H]3C[C@@H](C(=O)N4CCCC4)N(C(=O)CCCc4ccccc4)C3)nn2)CC1 | 6.96 | < 4.00 | < 4.00 | – | < 4.00 | 6.22 | – |
| CC(C)(C)OC(=O)NCc1cn([C@@H]2C[C@@H](C(=O)N3CCCC3)N(C(=O)CCCc3ccccc3)C2)nn1 | 6.55 | < 4.00 | < 4.00 | – | < 4.00 | < 4.00 | – |
| O=C([C@@H]1C[C@H](n2cc(-c3ccccc3)nn2)CN1C(=O)OCc1ccccc1)N1CCCC1 | 6.32 | – | < 4.00 | – | < 4.00 | < 4.00 | – |
| O=C([C@@H]1C[C@@H](n2cc(-c3ccccc3)nn2)CN1C(=O)CCCc1ccccc1)N1CCCC1 | 6.27 | – | < 4.00 | – | < 4.00 | < 4.30 | – |
| CC(C)(C)OC(=O)NCc1cn([C@H]2C[C@@H](C(=O)N3CCCC3)N(C(=O)OCc3ccccc3)C2)nn1 | 6.85 | < 4.00 | < 4.00 | – | < 4.00 | < 5.00 | – |
| O=C([C@@H]1C[C@H](n2cc(-c3ccc(F)c(F)c3)nn2)CN1C(=O)CCCc1ccccc1)N1CCCC1 | 7.76 | < 5.30 | < 5.00 | – | < 4.00 | > 4.00 | – |
| O=C([C@@H]1CCCN1C(=O)OCc1ccccc1)N1CCCC1 | – | < 4.00 | < 4.00 | – | < 4.00 | < 4.00 | – |
| [N-]=[N+]=N[C@@H]1C[C@@H](C(=O)N2CCCC2)N(C(=O)CCCc2ccccc2)C1 | 6.52 | < 4.00 | < 4.00 | – | < 4.00 | < 4.00 | – |

| Structure (SMILES) | pIC50 (Prolyl endopeptidase) | pIC50 (Prolyl endopeptidase FAP) | pIC50 (Dipeptidyl peptidase 2) | inhibition [1] | pIC50 (Dipeptidyl peptidase 4) | pIC50 [2] | inhibition [3] |
| --- | --- | --- | --- | --- | --- | --- | --- |
| O=C([C@@H]1C[C@H](n2cc(-c3ccccc3Cl)nn2)CN1C(=O)CCCc1ccccc1)N1CCCC1 | 7.64 | < 5.30 | < 5.00 | – | < 4.00 | < 4.00 | – |
| CC(C)(C)OC(=O)NCc1cn([C@H]2C[C@@H](C(=O)N3CCCC3)N(C(=O)CCCc3ccccc3)C2)nn1 | 7.49 | < 4.00 | < 4.00 | – | < 4.00 | < 4.00 | – |
| O=C([C@@H]1C[C@H](n2cc(C3CC3)nn2)CN1C(=O)CCCc1ccccc1)N1CCCC1 | 7.41 | < 4.00 | < 4.00 | – | < 4.00 | < 5.00 | – |
| O=C([C@@H]1C[C@H](n2cc(-c3ccccn3)nn2)CN1C(=O)CCCc1ccccc1)N1CCCC1 | 7.16 | < 4.00 | < 4.00 | – | < 4.00 | < 4.00 | – |
| O=C([C@@H]1C[C@H](n2cc(-c3ccc(F)cc3)nn2)CN1C(=O)CCCc1ccccc1)N1CCCC1 | 7.48 | – | < 4.00 | – | < 4.00 | < 4.00 | – |
| Cn1cnc(-c2cn([C@H]3C[C@@H](C(=O)N4CCCC4)N(C(=O)CCCc4ccccc4)C3)nn2)c1 | 7.05 | – | – | – | – | – | – |
| O=C([C@@H]1C[C@H](n2cc(CN3CCOCC3)nn2)CN1C(=O)CCCc1ccccc1)N1CCCC1 | 6.62 | < 4.00 | < 4.00 | – | < 4.30 | 5.96 | – |
| O=C([C@@H]1CCCN1C(=O)CCCc1ccccc1)N1CCCC1 | – | < 4.00 | < 4.00 | – | < 4.00 | < 4.00 | – |
| O=C([C@@H]1C[C@H](n2cc(COCc3ccccc3)nn2)CN1C(=O)CCCc1ccccc1)N1CCCC1 | 6.88 | – | < 4.00 | – | < 4.00 | < 4.00 | – |
| C[Si](C)(C)c1cn([C@H]2C[C@@H](C(=O)N3CCCC3)N(C(=O)OCc3ccccc3)C2)nn1 | 6.02 | < 4.00 | < 4.00 | – | < 4.00 | < 4.00 | – |
| [N-]=[N+]=N[C@H]1C[C@@H](C(=O)N2CCCC2)N(C(=O)CCCc2ccccc2)C1 | 6.85 | < 4.00 | < 4.00 | – | < 4.00 | < 4.00 | – |
| O=C([C@@H]1C[C@H](n2cc(-c3ccccn3)nn2)CN1C(=O)OCc1ccccc1)N1CCCC1 | 6.45 | < 4.00 | < 4.00 | – | < 4.00 | 4.28 | – |
| O=C([C@@H]1C[C@H](n2cc(-c3ccc(F)cc3F)nn2)CN1C(=O)CCCc1ccccc1)N1CCCC1 | 7.62 | < 5.30 | < 4.00 | – | < 4.00 | < 5.00 | – |
| O=C([C@@H]1C[C@H](n2cc(-c3ccccc3)nn2)CN1C(=O)CCCc1ccccc1)N1CCCC1 | 6.77 | – | < 4.00 | – | < 4.00 | < 4.00 | – |
| O=C([C@@H]1C[C@H](n2cc(CN3CCNCC3)nn2)CN1C(=O)CCCc1ccccc1)N1CCCC1 | 7.00 | < 4.00 | < 4.00 | – | < 4.00 | 5.89 | – |
| O=C([C@@H]1C[C@H](n2cc(-c3ccc(Br)cc3)nn2)CN1C(=O)CCCc1ccccc1)N1CCCC1 | 7.85 | < 4.00 | < 4.00 | – | < 4.00 | < 5.00 | – |
